From ChEMBL document CHEMBL1148492, “Synthesis and structure-activity relationship study of potent cytotoxic analogues of the marine alkaloid Lamellarin D” (2006) come the findings set out here.

For assay [1], the system named is MDA-MB-231. The assay can be described thus: Antiproliferative activity against human MDA-MB-231 cell line after 72 hrs by SRB assay at 10 ug/mL. The class given is functional, cell-based.
Assay [2] has as its system A549. In words: Antiproliferative activity against human A549 cell line after 72 hrs by SRB assay at 10 ug/mL. The class given is functional, cell-based. A general note: The SRB assay estimates cell density from bound dye.
For assay [3], the system named is HT-29. The assay can be described thus: Antiproliferative activity against human HT29 cell line after 72 hrs by SRB assay. The conditions noted are these: HT-29, 72 h. Type of assay: functional. The method in brief: (§1)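 Cells seeded at 5×10³/well in RPMI and allowed to attach in drug-free medium for 18 h. Compounds were added in DMSO/H2O (3:7) and exposure was continuous for 72 h. Cells were then fixed with cold 50% TCA for 60 min at 4°C, stained with 0.4% SRB in 1% acetic acid for 10 min at room temperature, solubilized in Tris, and OD was read at 490 nm. GI50 was derived from 100×[(T−T0)/(C−T0)]=50.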

The test system of assay [4] is A549. The assay can be described thus: Antiproliferative activity against human A549 cell line after 72 hrs by SRB assay. The class given is functional. The note with it: A549, 72 h. The gist of the method: as §1
Assay [5] deals with HT-29. In words: Antiproliferative activity against human HT29 cell line after 72 hrs by SRB assay at 10 ug/mL. Type of assay: functional, cell-based.

Activity calls are given as the source filed them. The calls are words filed in the database; no cut-off is given here.

For orientation: GI50 means the concentration at which growth is held to half of that of the control. For the molecule `COC(=O)c1c(-c2cc(OC)c(OC(C)C)cc2OC(C)C)c(-c2ccc(OC(C)C)c(OC)c2)c2c3cc(OC)c(OC(C)C)cc3ccn12`, the result in assay [1] and in assay [2] was inactive. It took 13.6 µM to inhibit growth in assay [3] by half (GI50).
For `COC(=O)c1c(-c2cc(OC)c(OC)c(OC)c2)c(-c2cc(OC)c(OC)c(OC)c2)c2n1CCc1cc(OC(C)C)c(OC)cc1-2`, the values for the GI50 in assay [4] and in assay [3] were 67.9 µM and 34 µM, respectively. Besides, in assay [1], the result was inactive.
As for `COC(=O)c1cc(-c2cc(OC)c(OC)c(OC)c2)c2n1CCc1cc(OC(C)C)c(OC)cc1-2`, the result in assay [5], in assay [1] and in assay [2] was inactive.
